Source: ChEMBL document CHEMBL3046177, “Plant growth inhibitory activity of p-hydroxyacetophenones and tremetones from Chilean endemic Baccharis species and some analogous: a comparative study” (J Agric Food Chem, 2002)
Calls of active or inactive are those of the source. The rule behind the calls is not given here.

How the values were obtained:
[1] = test system: Physalis ixocarpa; test: Phytotoxicity against Physalis ixocarpa assessed as inhibition of shoot development during seeding stage after 120 hr; format: functional, organism-based; conditions: for IC50: read-out: I50
Summary of the method: (§1)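 Petri-dish seedling assay on filter paper wetted with test solution (MeOH < 1%), 28 °C in the dark. Coleoptile/hypocotyl and root lengths of all germinated seeds measured after 120 h, then plants dried to constant weight at 40 °C. Three replicates; 50% inhibitory concentrations by Probit analysis of percent inhibition versus concentration.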

[2] = test system: Lolium multiflorum; test: Phytotoxicity against Lolium multiflorum (Italian ryegrass) assessed as inhibition of root development during seeding stage after 120 hr; format: functional, organism-based; conditions: for IC50: read-out: I50; summary of the method: as §1
[3] = test system: Lolium multiflorum; test: Phytotoxicity against Lolium multiflorum (Italian ryegrass) assessed as inhibition of seed respiration during germination after 72 hr; format: functional, organism-based; conditions: read-out: I50
Summary of the method: (§2)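 Oxygen uptake of germinating seeds measured polarographically with a Clark-type electrode at 25 °C in a nonilluminated cell over 5 and 10 min, at several compound concentrations. Expressed as percent of control (100%). Three experiments; RI50 from Probit analysis.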

[4] = test system: Trifolium pratense; test: Phytotoxicity against Trifolium pratense (red clover) assessed as inhibition of seed respiration during germination after 72 hr; format: functional, organism-based; conditions: read-out: I50; summary of the method: as §2
[5] = test system: Lolium multiflorum; test: Phytotoxicity against Lolium multiflorum (Italian ryegrass) assessed as inhibition of shoot development during seeding stage after 120 hr; format: functional, organism-based; conditions: for IC50: read-out: I50; summary of the method: as §1
[6] = test system: Physalis ixocarpa; test: Phytotoxicity against Physalis ixocarpa assessed as inhibition of root development during seeding stage after 120 hr; format: functional, organism-based; conditions: for IC50: read-out: I50; summary of the method: as §1
[7] = test system: Spinacia oleracea; test: Inhibition of H+ uptake in Spinacia oleracea (spinach) chloroplasts; format: functional; conditions: for IC50: read-out: I50
Summary of the method: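 Spinach thylakoids (from isolated chloroplasts, in sorbitol/tricine/MgCl2/NaCl buffer, pH 7.8) in 100 mM sorbitol, 5 mM MgCl2, 10 mM KCl, 1 mM Na+-tricine, pH 8, with 50 µM methyl viologen. Illuminated at 20 °C through 1% CuSO4 filter. H+ uptake recorded as pH rise from 8.0 to 8.1 with combination microelectrode on expanded scale.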

[8] = test system: Trifolium pratense; test: Phytotoxicity against Trifolium pratense (red clover) assessed as inhibition of shoot development during seeding stage after 120 hr; format: functional, organism-based; conditions: for IC50: read-out: I50; summary of the method: as §1
[9] = test system: Lactuca sativa; test: Phytotoxicity against Lactuca sativa (lettuce) assessed as inhibition of root development during seeding stage after 120 hr; format: functional, organism-based; conditions: for IC50: read-out: I50; summary of the method: as §1
[10] = test system: Lactuca sativa; test: Phytotoxicity against Lactuca sativa (lettuce) assessed as inhibition of shoot development during seeding stage after 120 hr; format: functional, organism-based; conditions: for IC50: read-out: I50; summary of the method: as §1
[11] = test system: Lolium multiflorum; test: Phytotoxicity against Lolium multiflorum (Italian ryegrass) assessed as inhibition of seed germination after 48 hr; format: functional
Summary of the method: (§3)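 Seeds of uniform size on Whatman No.1 filter paper in 85 mm Petri dishes, wetted with 8 or 10 mL deionized water or test solution (MeOH < 1%); controls got matching water/methanol. Sealed, incubated at 28 °C in the dark, scored at 48 h intervals; germination = 1 mm radicle extrusion. Three replicates.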

[12] = test system: Lactuca sativa; test: Phytotoxicity against Lactuca sativa (lettuce) assessed as inhibition of seed respiration during germination after 72 hr; format: functional, organism-based; conditions: read-out: I50; summary of the method: as §2
[13] = test system: Trifolium pratense; test: Phytotoxicity against Trifolium pratense (red clover) assessed as inhibition of seed germination after 48 hr; format: functional; summary of the method: as §3
[14] = test system: Spinacia oleracea; test: Inhibition of ATP synthesis in Spinacia oleracea (spinach) chloroplasts; format: functional
Summary of the method: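 Spinach thylakoids in 100 mM sorbitol, 5 mM MgCl2, 10 mM KCl, 1 mM Na+-tricine, pH 8, with 50 µM methyl viologen as Hill-reaction electron acceptor. Illuminated at 20 °C through 1% CuSO4 filter. ATP synthesis measured titrimetrically.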

[15] = test system: Lactuca sativa; test: Phytotoxicity against Lactuca sativa (lettuce) assessed as inhibition of seed germination after 48 hr; format: functional; summary of the method: as §3
[16] = test system: Physalis ixocarpa; test: Phytotoxicity against Physalis ixocarpa assessed as inhibition of seed germination after 48 hr; format: functional; summary of the method: as §3
[17] = test system: Phaseolus vulgaris; test: Inhibition of mitochondrial respiration in Phaseolus vulgaris root mitochondria assessed as reduction of oxygen uptake; format: functional; conditions: read-out: I50
Summary of the method: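 Mitochondria from roots of 72 h dark-grown (28 °C) bean seedlings, Percoll-gradient purified, 0.3-0.5 mg protein (Bradford) per run; integrity checked with HCN. Compounds in 0.5% methanol added after a constant state 3 rate with […] was reached. O2 uptake by Clark electrode; control is mitochondria with 0.5% MeOH. Three experiments; I50 by Probit.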

[18] = test system: Physalis ixocarpa; test: Phytotoxicity against Physalis ixocarpa assessed as inhibition of seed respiration during germination after 72 hr; format: functional, organism-based; conditions: read-out: I50; summary of the method: as §2
[19] = test system: Trifolium pratense; test: Phytotoxicity against Trifolium pratense (red clover) assessed as inhibition of root development during seeding stage after 120 hr; format: functional, organism-based; conditions: for IC50: read-out: I50; summary of the method: as §1
[20] = Antioxidant activity assessed as inhibition of bleaching of water soluble crocin measured every 5 min by spectrophotometric analysis; format: functional
Summary of the method: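 Aqueous mixture of 10 µM crocin, 1 mM t-BuOOH and 0.5 M t-BuOH with serial dilutions of test compound, placed under UV254 light; crocin bleaching (absorbance decrease) and fluorescence emission at 440 and 470 nm followed every 5 min. Three experiments, mean ± SEM.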

[21] = test system: Radical scavenging activity; test: Antioxidant activity assessed as DPPH free radical scavenging activity after 30 min by TLC autographic assay; format: functional; conditions: in the assay text read “spectrophotometric assay” for “TLC autographic assay”; read-out: I50
[22] = test system: Physalis ixocarpa; test: Increase of shoot development during seeding stage in Physalis ixocarpa up to 50 uM after 120 hr; format: functional, organism-based; summary of the method: as §1
[23] = test system: Lolium multiflorum (ryegrass); test: Phytotoxicity against Lolium multiflorum (ryegrass) assessed as inhibition of seed germination at 500 uM after 48 hr
[24] = test system: Physalis ixocarpa; test: Phytotoxicity against Physalis ixocarpa assessed as inhibition of seed respiration during germination after 24 hr; format: functional, organism-based; summary of the method: as §2
[25] = test system: Lolium multiflorum; test: Phytotoxicity against Lolium multiflorum (Italian ryegrass) assessed as inhibition of seed respiration during germination after 24 hr; format: functional, organism-based; summary of the method: as §2
[26] = test system: Lolium multiflorum; test: Phytotoxicity against Lolium multiflorum (Italian ryegrass) assessed as inhibition of seed germination at 500 uM after 48 hr; format: functional; summary of the method: as §3
[27] = test system: Lactuca sativa; test: Increase of root development during seeding stage in Lactuca sativa (lettuce) at 50 to 300 uM after 120 hr; format: functional, organism-based; summary of the method: as §1
[28] = test system: Trifolium pratense; test: Increase of shoot development during seeding stage in Trifolium pratense (red clover) at 200 uM after 120 hr; format: functional, organism-based; summary of the method: as §1
[29] = test system: Trifolium pratense; test: Increase of root development during seeding stage in Trifolium pratense (red clover) at 50 to 300 uM after 120 hr; format: functional, organism-based; summary of the method: as §1
[30] = test system: Trifolium pratense; test: Phytotoxicity against Trifolium pratense (red clover) assessed as inhibition of seed respiration during germination after 24 hr; format: functional, organism-based; summary of the method: as §2
[31] = test system: Lactuca sativa; test: Phytotoxicity against Lactuca sativa (lettuce) assessed as inhibition of seed respiration during germination after 24 hr; format: functional, organism-based; summary of the method: as §2

| IC50 [7] | SMILES | IC50 [1] | IC50 [2] | IC50 [5] | IC50 [6] | inhibition [7] | IC50 [8] | IC50 [9] | IC50 [10] | GI50 [11] | GI50 [13] | inhibition [14] | GI50 [15] | GI50 [16] | IC50 [19] | I50 [24] | I50 [25] | I50 [30] | I50 [31] | further results |
| --- | --- | --- | --- | --- | --- | --- | --- | --- | --- | --- | --- | --- | --- | --- | --- | --- | --- | --- | --- | --- |
| 65.7 µM | COc1ccc(C(C)=O)cc1 [P-METHOXY-ACETOPHENONE] | 20.1 µM | 18.9 µM | 17.9 µM | 20.5 µM | Dose-dependent effect | 120 µM | 44.3 µM | 49.5 µM | 18.1 µM | 126 µM | Dose-dependent effect | 51.2 µM | 23.5 µM | 126 µM |  |  |  |  | IC50 [3]: 40 µM; IC50 [4]: 57.6 µM; IC50 [12]: 55.9 µM; IC50 [17]: 152 µM; IC50 [18]: 54.6 µM |
| 74.5 µM | CC(=O)c1ccc(O)cc1 [4-HYDROXYACETOPHENONE] | 10.8 µM | 19 µM | 17.1 µM | 10.8 µM | Dose-dependent effect | 34.4 µM | 45.5 µM | 48.5 µM | 14.4 µM | 28.5 µM | Dose-dependent effect | 45.3 µM | 15 µM | 29.5 µM |  |  |  |  | IC50 [3]: 41 µM; IC50 [4]: 53 µM; IC50 [12]: 43 µM; IC50 [17]: 121 µM; IC50 [18]: 52.9 µM; inhibition [20]: Active |
|  | O=C1C(O)=C(O)C(=O)C(O)=C1O [TETROQUINONE] |  |  |  |  |  |  |  |  |  |  |  |  |  |  |  |  |  |  | IC50 [21]: 9.37 µM |
|  | CC(=O)c1ccc(Br)cc1 |  |  |  |  |  |  |  |  | inactive | inactive |  | inactive | inactive |  | inactive | inactive | inactive | inactive | Activity [22]: Active; I50 [1]: inactive; I50 [2]: inactive; inhibition at 500 µM [23]: 30%; I50 [5]: inactive; I50 [6]: inactive; I50 [8]: inactive; I50 [9]: inactive; inhibition at 500 µM [26]: 30%; I50 [10]: inactive; Activity [27]: Active; Activity [28]: Active; I50 [19]: inactive; Activity [29]: Active |
| 70.7 µM | C=C(C)[C@H]1Cc2cc(C(C)=O)ccc2O1 [TREMETONE] | 7.7 µM | 36.1 µM | 35 µM | 18.6 µM | Dose-dependent effect | 35.5 µM | 44.2 µM | 45 µM | 37.5 µM | 35.5 µM | Dose-dependent effect | 45 µM | 31.8 µM | 34.9 µM | inactive | inactive | inactive | inactive | inhibition [20]: Active |
|  | CC(=O)c1ccc2c(c1)C[C@H](C(C)C)O2 [10,11-DIHYDRO TREMETONE] | 20.1 µM | 31.9 µM | 29.3 µM | 19.1 µM |  | 23.2 µM | 17.4 µM | 17.3 µM | 31.5 µM | 27.9 µM |  | 25.9 µM | 24.7 µM | 28.6 µM | inactive | inactive | inactive | inactive |  |
|  | CC(=O)c1ccccc1 [ACETOPHENONE] |  | 128 µM | 126 µM |  |  | 137 µM | 45.7 µM | 49.5 µM | 128 µM | 137 µM |  | 47 µM | inactive | 134 µM | inactive | inactive | inactive | inactive | I50 [1]: inactive; inhibition at 500 µM [23]: 30%; I50 [6]: inactive; inhibition at 500 µM [26]: 30% |
